In data set [1] the test system is Huh-7. Kind of data set: Antitumour activity against human Huh-7 cells xenografted in nude mouse assessed as increase in LC3-2 at 20 to 50 mg/kg, ip up to 15 days by immunohistochemical analysis. As to conditions: dose 20-50 mg/kg, time day <=15. Type of data set: functional, organism-based. The gist of the method: (§1)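 Tumors came from Huh-7 xenografted nude mice dosed intraperitoneally at 25 or 50 mg/Kg for 15 days. For IHC, sections underwent microwave antigen retrieval (EDTA pH 8.0 or citrate pH 6.0), then primary antibody at 37 °C for 30-40 min. HRP polymer/secondary was applied for 30 min, with DAB development and control IgG.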
For orientation: Xenograft models place foreign cells or tissue in a host animal.

Data set [2] addresses cAMP-dependent protein kinase catalytic subunit alpha (Homo sapiens) (UniProt P17612). The data set can be described thus: Inhibition of full length human PKAcalpha assessed as remaining activity at 1 uM using LRRASLG as substrate incubated for 40 mins by scintillation counting method relative to control. The essentials:
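Run as an outsourced KinaseProfiler service, with human PKA and Akt1, Akt2 and Akt3 in the same panel. Each compound was tested at a single 1 µM concentration, and the result is reported as kinase activity remaining, as a percentage of control.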

For a further data set, the species on record is Homo sapiens. Kind of data set: Inhibition of full length human Akt1 […] mutant assessed as remaining activity at 1 uM using GRPRTSSFAEGKK as substrate incubated for 40 mins by scintillation counting method relative to control. The gist of the method:
(§2)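 Eurofins KinaseProfiler kinase assay on human Akt1, Akt2 and Akt3. Compounds were tested at 1 µM. Residual kinase activity is reported as % of control.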

Data set [3] deals with RAC-gamma serine/threonine-protein kinase (Homo sapiens), Q9Y243 [S472D]. The data set can be described thus: Inhibition of full length human Akt3 S472D mutant assessed as remaining activity at 1 uM using GRPRTSSFAEGKK as substrate incubated for 40 mins by scintillation counting method relative to control. The gist of the method:
as §2

For the next data set, the system named is HepG2. The data set can be described thus: Cytotoxicity against human HepG2 cells assessed as reduction in cell viability by MTT assay. It is filed as functional, cell-based. The gist of the method:
(§3)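 Hepatoma cells were grown in DMEM with 10% FBS and streptomycin, then treated with compounds. Viability was read by MTT.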
Background: Tetrazolium dyes change colour on reduction, which living cells bring about.

The test system of another data set is Hep 3B2. The data set can be described thus: Cytotoxicity against human Hep3B cells assessed as reduction in cell viability by MTT assay. It is filed as functional, cell-based. The essentials: as §3
Data set [4] relates to Huh-7. Kind of data set: Induction of apoptosis in human Huh-7 cells assessed as viable cells at 0.2 uM by Annexin V/propidium iodide staining based flow cytometric analysis (reference value: 94.83%). It is filed as functional. As to conditions: read-out: Activity. On the technique in general: A flow cytometer gives signals particle by particle.
For data set [5], the system named is Huh-7. The data set can be described thus: Induction of apoptosis in human Huh-7 cells assessed as late apoptotic cells at 0.2 uM by Annexin V/propidium iodide staining based flow cytometric analysis (reference value: 3.15%). Type of data set: functional.
Data set [6] has as its system Huh-7. The data set can be described thus: Induction of apoptosis in human Huh-7 cells assessed as necrotic cells at 0.1 uM by Annexin V/propidium iodide staining based flow cytometric analysis (reference value: 0.59%). Type of data set: functional.
Data set [7] deals with Huh-7. Kind of data set: Induction of apoptosis in human Huh-7 cells assessed as necrotic cells at 0.2 uM by Annexin V/propidium iodide staining based flow cytometric analysis (reference value: 0.59%). It is filed as functional.
The test system of data set [8] is Huh-7. Kind of data set: Induction of apoptosis in human Huh-7 cells by Annexin V/propidium iodide staining based flow cytometric analysis. Type of data set: functional, cell-based. The settings on record: dose 0.1-0.2 µM.
The target of data set [9] is Glycogen synthase kinase-3 beta (Homo sapiens) (UniProt P49841). The data set can be described thus: Inhibition of GSK3beta phosphorylation at […] residue in human Huh-7 cells at 0.1 to 0.2 uM by Western blot analysis. It is filed as cell-based. The settings on record: dose 0.1-0.2 µM. The essentials:
(§4)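 Huh-7 cells were treated with or without compound. Total protein extracts were separated by SDS-PAGE and transferred to PVDF. Membranes were probed with primary antibodies, then HRP-conjugated secondary antibody (1:10,000), and detected by enhanced chemiluminescence.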

Data set [10] is described as follows: Effect on total GDK3beta protein level in human Huh-7 cells at 0.1 to 0.2 uM by Western blot analysis. Type of data set: ADME, cell-based. As to conditions: huh-7, 0.2 µM, dose 0.1-0.2 µM. The essentials: as §4
In data set [11] the test system is Huh-7. Kind of data set: Induction of autophagy in human Huh-7 cells harboring mCherry-GFP-LC assessed as increase in autophagosome puncta formation at 0.2 uM by fluorescence assay. It is filed as functional, cell-based.
The test system of data set [12] is Huh-7. Kind of data set: Induction of autophagy in human Huh-7 cells assessed as increase in LC3-2 protein expression at 0.1 to 0.2 uM by Western blot analysis. Type of data set: functional, cell-based. The settings on record: dose 0.1-0.2 µM. The essentials: as §4
In data set [13] the test system is Huh-7. The data set can be described thus: Induction of autophagy in human Huh-7 cells assessed as increase in p62/SQSTM1 protein expression at 0.1 to 0.2 uM by Western blot analysis. It is filed as functional, cell-based. As to conditions: dose 0.1-0.2 µM. The gist of the method:
as §4

Data set [14] relates to Huh-7. The data set can be described thus: Induction of autophagy flux arrest in human Huh-7 cells assessed as reduction in LAMP1 at 0.2 uM by immunofluorescence staining based assay. It is filed as functional, cell-based. The essentials:
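Huh-7 cells with or without 0.2 µM compound were immunofluorescently co-stained for LC3 (autophagosome) and LAMP1 (lysosome). Co-localization was assessed by fluorescence imaging.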

Data set [15] has as its system Huh-7. The data set can be described thus: Induction of autophagy in human Huh-7 cells assessed as reduction in cell viability up to 72 hrs in presence of Baf-A1 by MTT assay. Type of data set: functional, cell-based. The settings on record: time hrs <=72.
In data set [16] the test system is Huh-7. Kind of data set: Induction of autophagy in human Huh-7 cells assessed as reduction in cathepsin B activity at 0.2 uM in presence of Baf-A1. It is filed as functional, cell-based.
Data set [17] deals with Huh-7. Kind of data set: Induction of autophagy in human Huh-7 cells assessed as reduction in cathepsin D activity at 0.2 uM in presence of Baf-A1. It is filed as functional, cell-based.
Data set [18] has as its system Huh-7. Kind of data set: Induction of autophagy in human Huh-7 cells assessed as reduction in cathepsin D activity at 0.2 uM in presence of 3-MA. Type of data set: functional, cell-based.
Data set [19] relates to Huh-7. The data set can be described thus: Antitumour activity against human Huh-7 cells xenografted in nude mouse assessed as reduction in tumour growth at […], ip up to 15 days. It is filed as functional, organism-based. The settings on record: time day <=15. The essentials: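 Nude mice bearing subcutaneous Huh-7 xenografts received 25 or 50 mg/Kg compound intraperitoneally. Tumor volume was followed from day 1 to day 15, with excised tumors weighed at the end. Body weight was also monitored.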

For data set [20], the system named is Huh-7. The data set can be described thus: Antitumour activity against human Huh-7 cells xenografted in nude mouse assessed as reduction in tumour weight at […], ip up to 15 days. Type of data set: functional, organism-based. The settings on record: time day <=15.
Data set [21] is described as follows: Effect on total AKT level in human Huh-7 cells xenografted in nude mouse at 20 to 50 mg/kg, ip up to 15 days by immunohistochemical analysis. It is filed as ADME, organism-based. The settings on record: in vivo, 360 h, dose 20-50 mg/kg, time <=15 day. The essentials:
as §1

Active and inactive are the calls of the source. The rule behind the calls is not given here.

Chain of Glycogen synthase kinase-3 beta (Homo sapiens) (P49841 whole entry, looked up): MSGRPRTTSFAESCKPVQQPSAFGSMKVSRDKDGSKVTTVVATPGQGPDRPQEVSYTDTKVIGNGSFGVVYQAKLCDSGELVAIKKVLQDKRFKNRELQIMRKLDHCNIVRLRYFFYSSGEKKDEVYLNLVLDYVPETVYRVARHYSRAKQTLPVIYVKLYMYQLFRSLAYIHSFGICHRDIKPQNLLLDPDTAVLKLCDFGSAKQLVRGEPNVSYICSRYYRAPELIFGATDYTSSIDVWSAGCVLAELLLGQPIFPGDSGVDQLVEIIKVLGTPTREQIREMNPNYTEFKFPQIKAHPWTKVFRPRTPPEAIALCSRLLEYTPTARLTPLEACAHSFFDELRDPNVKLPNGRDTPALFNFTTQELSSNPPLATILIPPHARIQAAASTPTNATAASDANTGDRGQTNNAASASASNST
Chain of RAC-gamma serine/threonine-protein kinase (Homo sapiens), Q9Y243 [S472D] (Q9Y243 whole entry S472D): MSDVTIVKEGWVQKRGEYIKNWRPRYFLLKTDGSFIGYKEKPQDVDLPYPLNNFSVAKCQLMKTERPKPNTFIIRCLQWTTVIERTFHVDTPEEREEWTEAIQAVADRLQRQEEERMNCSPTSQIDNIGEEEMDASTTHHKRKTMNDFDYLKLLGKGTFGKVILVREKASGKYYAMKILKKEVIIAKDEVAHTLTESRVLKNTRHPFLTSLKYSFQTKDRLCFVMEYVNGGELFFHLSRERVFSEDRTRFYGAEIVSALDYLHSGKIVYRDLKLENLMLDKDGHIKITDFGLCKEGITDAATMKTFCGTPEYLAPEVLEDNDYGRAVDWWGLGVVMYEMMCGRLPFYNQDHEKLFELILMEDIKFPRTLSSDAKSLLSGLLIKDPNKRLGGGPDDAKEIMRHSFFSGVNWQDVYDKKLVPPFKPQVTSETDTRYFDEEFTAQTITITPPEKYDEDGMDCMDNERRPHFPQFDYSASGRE

In general, IC50 refers to the midpoint of a concentration-inhibition curve. For the compound `O=C(C(CNC1CCCC1)c1ccc(Cl)cc1)N1CCN(c2ncnc3sc4c(c23)CCC4)CC1` (centres undefined), the outcome in the data set on Huh-7 [1], with Huh-7 [11], with Huh-7 [12], in the data set with Huh-7 [13], with Huh-7 [14] and in the data set with Huh-7 [15] was Active. The outcome in the data set with Huh-7 [16], in the data set on Huh-7 [17], with Huh-7 [19] and in the data set with Huh-7 [20] was Active. For the same compound, the Activity is 35% in data set [2]; 1% in the data set filed under Homo sapiens; 22% in [3]; 9.13% in the data set on Huh-7 [5]; 2.69% in the data set with Huh-7 [6]; 2.99% in the data set on Huh-7 [7]. Moreover, the Activity entry is “Dose-dependent effect” with Huh-7 [8], “Non-Toxic” in data set [10] and “Non-Toxic” in data set [21]. Moreover, the figures for the IC50 in the data set on HepG2 and with Hep 3B2 were 183 nM and 131 nM, respectively. The viability at 0.2 µM in the data set on Huh-7 [4] worked out at 80.8%. Besides, the inhibition result in [9] is “Active”. The result in the data set with Huh-7 [18] was inactive.
